The values below come from ChEMBL document CHEMBL1671633 (Antimicrob Agents Chemother, 2008).

Series [1] is described as follows: Cmax in healthy human at 900 mg, po thrice weekly measured on day 19 post compound dose by HPLC. Format: ADME, organism-based. The arrangement: dose 900 mg, route oral. The note with it: in vivo. The method, boiled down: (§1)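 Blood was drawn predose and at 2, 4, 6, 8, 10, 12, 24, 34 and 48 h after the first dose (day 5), and again on day 19 after 7 thrice-weekly doses (72-h sampling). Rifapentine and 25-desacetyl-rifapentine were measured by validated HPLC-UV with trimipramine as internal standard. Parameters came from noncompartmental analysis, with AUC truncated at 48 h.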

Series [2] concerns Homo sapiens. Kind of series: Ratio of Cmax in healthy human at 900 mg, po thrice weekly measured on day 19 post compound dose to Cmax in healthy human at 900 mg, po administered as a single dose measured on day 5. The conditions noted are these: in vivo.
A short description of series [3]: Apparent oral clearance in healthy human at 900 mg, po administered as a single dose measured on day 5 post compound dose by HPLC. It is filed as ADME, organism-based. The note with it: in vivo. Put shortly: as §1
For series [4], the system named is Homo sapiens. Kind of series: Ratio of AUC (0 to 48 hrs) in healthy human at 900 mg, po thrice weekly measured on day 19 post compound dose to AUC (0 to 48 hrs) in healthy human at 900 mg, po administered as a single dose measured on day 5 post compound dose. It is filed as ADME, organism-based. The conditions noted are these: in vivo. The method, boiled down: (§2)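 Healthy volunteers took oral RPT 900 mg thrice weekly, alongside MXF 400 mg daily, after a 750-kcal breakfast. Plasma was sampled over 48 h after the first RPT dose (day 5) and over 72 h after the seventh dose (day 19). RPT was measured by validated HPLC-UV with a trimipramine internal standard. Parameters were derived noncompartmentally, with AUC over 48 h, and compared as day 19/day 5 geometric mean ratios with 90% CI.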

Series [5] in a line: Half life in healthy human at 900 mg, po administered as a single dose measured on day 5 post compound dose by HPLC. Format: ADME, organism-based. The conditions noted are these: in vivo. The method, boiled down:
as §1

Series [6] can be described thus: Tmax in healthy human at 900 mg, po administered as a single dose measured on day 5 post compound dose by HPLC. Format: ADME, organism-based. The conditions noted are these: in vivo. The method, boiled down:
as §2

Series [7] deals with Homo sapiens. Kind of series: Volume of distribution in healthy human at 900 mg, po administered as a single dose measured on day 5 post compound dose by HPLC. It is filed as ADME, organism-based. The note with it: in vivo. The method, boiled down: as §1
Series [8] has as its system Homo sapiens. Kind of series: Ratio of Volume of distribution in healthy human at 900 mg, po thrice weekly measured on day 19 post compound dose to Volume of distribution in healthy human at 900 mg, po administered as a single dose measured on day 5. The note with it: in vivo.
For series [9], the system named is Homo sapiens. Kind of series: Ratio of Apparent oral clearance in healthy human at 900 mg, po thrice weekly measured on day 19 post compound dose to Apparent oral clearance in healthy human at 900 mg, po administered as a single dose measured on day 5. The conditions noted are these: in vivo.
A short description of series [10]: AUC (0 to 48 hrs) in healthy human at 900 mg, po thrice weekly measured on day 19 post compound dose by HPLC. It is filed as ADME, organism-based. The conditions noted are these: plasma. On the set-up: time < 48 hr, dose 900 mg, route oral. Put shortly:
as §1

For series [11], the system named is Homo sapiens. Kind of series: Ratio of Tmax in healthy human at 900 mg, po thrice weekly measured on day 19 post compound dose to Tmax in healthy human at 900 mg, po administered as a single dose measured on day 5. The conditions noted are these: in vivo.
Series [12] in a line: Apparent oral clearance in healthy human at 900 mg, po thrice weekly measured on day 19 post compound dose by HPLC. It is filed as ADME, organism-based. The conditions noted are these: in vivo. The method, boiled down:
as §1

Series [13] can be described thus: Half life in healthy human at 900 mg, po thrice weekly measured on day 19 post compound dose by HPLC. It is filed as ADME, organism-based. The note with it: in vivo. Put shortly: as §1
Series [14] can be described thus: Tmax in healthy human at 900 mg, po thrice weekly measured on day 19 post compound dose by HPLC. Format: ADME, organism-based. The conditions noted are these: in vivo. Put shortly:
as §2

Series [15] has as its system Homo sapiens. Kind of series: Volume of distribution in healthy human at 900 mg, po thrice weekly measured on day 19 post compound dose by HPLC. Format: ADME, organism-based. The conditions noted are these: in vivo. The method, boiled down: as §1
Series [16] concerns Homo sapiens. Kind of series: Ratio of Half life in healthy human at 900 mg, po thrice weekly measured on day 19 post compound dose to Half life in healthy human at 900 mg, po administered as a single dose measured on day 5. The conditions noted are these: in vivo.
Series [17] can be described thus: AUC (0 to 48 hrs) in healthy human at 900 mg, po administered as a single dose measured on day 5 post compound dose by HPLC. The conditions noted are these: plasma. Format: ADME, organism-based. On the set-up: time < 48 hr, dose 900 mg, route oral. Put shortly:
as §1

Series [18] can be described thus: Cmax in healthy human at 900 mg, po administered as a single dose measured on day 5 post compound dose by HPLC. Format: ADME, organism-based. On the set-up: dose 900 mg, route oral. The conditions noted are these: in vivo. Put shortly:
as §1

In series [19] the test system is Homo sapiens. Kind of series: Tmax in healthy human assessed as 25-desacetyl-rifapentine level at 900 mg, po administered as a single dose measured on day 5 post compound dose by HPLC. The note with it: in vivo. It is filed as ADME, organism-based. Put shortly: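 Healthy volunteers took a single oral 900 mg rifapentine dose on day 5, after a continental breakfast (750 kcal, 20% fat), alongside ongoing 400 mg daily MXF. Plasma was sampled predose and at 2, 4, 6, 8, 10, 12, 24, 34 and 48 h. 25-desacetyl-RPT was measured by validated HPLC with UV detection and trimipramine internal standard. Tmax was derived noncompartmentally.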

A short description of series [20]: AUC (0 to 24 hrs ) in healthy human at 400 mg, po qd measured on day 4 by HPLC. Format: ADME, organism-based. The arrangement: time < 24 hr, dose 400 mg, route oral. The note with it: plasma.
The nature of series [21]: Cmax in healthy human at 400 mg, po qd coadministered with 900 mg, po thrice weekly of rifapentine on day 5 post compound dose measured on day 19 post compound dose by HPLC. The arrangement: dose 400 mg, route oral. Format: ADME, organism-based. The note with it: in vivo.
Series [22] can be described thus: Tmax in healthy human at 400 mg, po qd measured on day 4 by HPLC. Format: ADME, organism-based. The note with it: in vivo. The method, boiled down: (§3)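 Healthy volunteers took oral MXF 400 mg once daily with a continental breakfast (750 kcal, 20% fat). Sampling was on day 4 (after four doses, MXF alone) or on day 19 (with 900 mg RPT thrice weekly added from day 5; 72-h sampling). Plasma MXF was measured by validated HPLC with fluorescence detection (standard curve 0.20–15 µg/ml). Tmax was derived noncompartmentally.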

Series [23] in a line: Tmax in healthy human at 400 mg, po qd coadministered with 900 mg, po thrice weekly of rifapentine on day 5 post compound dose measured on day 19 post compound dose by HPLC. Format: ADME, organism-based. The note with it: in vivo. The method, boiled down:
as §3

For series [24], the system named is Homo sapiens. Kind of series: AUC (0 to 48 hrs) in healthy human assessed as 25-desacetyl-rifapentine level at 900 mg, po administered as a single dose measured on day 5 post compound dose by HPLC. Format: ADME, organism-based, Plasma. On the set-up: dose 900 mg, time < 48 hr, route oral. The conditions noted are these: in vivo. Put shortly: as §1
In series [25] the test system is Homo sapiens. Kind of series: Toxicity in healthy human assessed as incidence of adverse events at 400 mg, po qd coadministered with 900 mg, po thrice weekly of rifapentine on day 5 post compound dose measured on day 19 post compound dose. Format: organism-based. The note with it: in vivo. Put shortly: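 Doses were given after a continental breakfast, with no other medications, alcohol or smoking allowed. Adherence was tracked by pill counts and medication diaries, and adverse events were recorded during and after dosing.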

Series [26] is described as follows: AUC (0 to 24 hrs ) in healthy human at 400 mg, po qd coadministered with 900 mg, po thrice weekly of rifapentine on day 5 post compound dose measured on day 19 post compound dose by HPLC. Format: ADME, organism-based. On the set-up: time < 24 hr, dose 400 mg, route oral. The conditions noted are these: plasma.
In series [27] the test system is Homo sapiens. Kind of series: AUC (0 to 48 hrs) in healthy human assessed as 25-desacetyl-rifapentine level at 900 mg, po thrice weekly measured on day 19 post compound dose by HPLC. Format: ADME, organism-based, Plasma. On the set-up: dose 900 mg, time < 48 hr, route oral. The conditions noted are these: in vivo. Put shortly: as §1

As for `CO[C@H]1/C=C/O[C@@]2(C)Oc3c(C)c(O)c4c(O)c(c(/C=N/N5CCN(C6CCCC6)CC5)c(O)c4c3C2=O)NC(=O)/C(C)=C\C=C\[C@H](C)[C@H](O)[C@@H](C)[C@@H](O)[C@@H](C)[C@H](OC(C)=O)[C@@H]1C` [RIFAPENTINE], the Cmax in [1] worked out at 21200 ng/mL; in series [18], 21900 ng/mL. Besides, the Ratio in the series on Homo sapiens [2] worked out at 0.96; with Homo sapiens [8], 1.07; in the series on Homo sapiens [9] it was 1.36; in the series on Homo sapiens [11], 0.93; in the series with Homo sapiens [16] it was 0.78. Further, the CL/F in [3] was 26.5 mL/min; in [12] it was 36.2 mL/min. Besides, the “Ratio AUC” value with Homo sapiens [4] is 0.8. Also, the half-life in series [5] is 1110 min; in series [13], 888 min. For the same molecule, the Tmax in series [6] amounted to 5.08 h; in series [14] it was 4.77 h. Further, the Vd amounted to 40.7 L in the series on Homo sapiens [7] and 43.7 L with Homo sapiens [15]. In [10], this molecule returned an AUC at 48 h of 410 µg·h/mL. Further, the AUC(0-t) at 48 h in series [17] was 513 µg·h/mL.

For the molecule `COc1c(N2C[C@@H]3CCCN[C@@H]3C2)c(F)cc2c(=O)c(C(=O)O)cn(C3CC3)c12` [MOXIFLOXACIN], the Tmax in the series with Homo sapiens [19] is 24.9 h; in series [22], 2.37 h; in series [23] it was 2.6 h. The AUC at 24 h in [20] was 41900 ng·h/mL; in series [26] it was 34400 ng·h/mL. Further, in series [21], the Cmax amounted to 3330 ng/mL. Further, the AUC with Homo sapiens [24] is 461.7 µg·h/mL; in the series on Homo sapiens [27], 369.9 µg·h/mL. Moreover, the Activity result in the series with Homo sapiens [25] is “Non-toxic”.

One may read the Cmax as the peak of the concentration-time curve. As usually defined, the CL/F is the apparent clearance, not corrected for the fraction that reaches the circulation. What is called half-life is how long it takes for the measured level to halve. One may read the Tmax as the time at which the peak concentration occurs. For orientation: AUC means concentration integrated over time. One may read the AUC(0-t) as exposure summed from dosing to a finite time, without extrapolation to infinity. Higher therefore signals more exposure.
